Assay results taken from ChEMBL document CHEMBL1136049, “Synthesis of syn- and anti-1-amino-3-[18F]fluoromethyl-cyclobutane-1-carboxylic acid (FMACBC), potential PET ligands for tumor detection” (J Med Chem, 2002).

Assays:
Rattus norvegicus [1] = species: Rattus norvegicus; experiment: Radioactivity distribution in heart of tumor-bearing fischer rat after injection of syn-[18F]-FMACBC after 120 min; type: ADME, organism-based; conditions: in vivo, 2 h
Outline: (§1)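 Male Fischer 344 rats carrying intracranial rat 9L gliosarcoma, made by stereotaxic injection of 4 × 10^4 cells 17–19 days before. Awake restrained rats received ~35 μCi of 18F tracer in 0.3 mL sterile water IV by tail vein and were killed at 5, 60 or 120 min, n = 3–5. Tissues were weighed, gamma-counted, decay-corrected and expressed as % injected dose per gram.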

Rattus norvegicus [2] = species: Rattus norvegicus; experiment: Radioactivity distribution in liver of tumor-bearing fischer rat after injection of syn-[18F]-FMACBC after 60 min; type: ADME, organism-based; conditions: in vivo, 1 h
Outline: (§2)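 Male Fischer 344 rats with intracranial 9L gliosarcoma (4 × 10^4 cells stereotaxically implanted; used 17–19 days after implantation). About 35 μCi tracer in 0.3 mL sterile water was given by tail vein to awake, restrained rats. Rats were killed at 5, 60 or 120 min. Tissues, tumor and contralateral brain were weighed and gamma counted, decay-corrected, and expressed as %ID/g; n = 3–5 per time point.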

Rattus norvegicus [3] = species: Rattus norvegicus; experiment: Radioactivity distribution in pancreas of normal fischer rat after injection of anti-[18F]FMACBC after 120 min.; type: ADME, organism-based; conditions: in vivo, 2 h
Outline: (§3)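 Normal male Fischer 344 rats (200–250 g) were anesthetised with ketamine:xylazine i.m. and given about 85 μCi tracer in 0.3 mL sterile water via a tail vein catheter. Groups of four were killed at 5, 30, 60 and 120 min. Selected tissues were weighed and gamma counted with dose standards, decay-corrected, and expressed as mean %ID/g.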

Rattus norvegicus [4] = species: Rattus norvegicus; experiment: Radioactivity distribution in heart of normal fischer rat after injection of syn-[18F]-FMACBC after 5 min.; type: ADME, organism-based; conditions: in vivo
Outline: (§4)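 Male Fischer 344 rats (200–250 g), normal, fed ad libitum, given ~85 μCi of 18F tracer in 0.3 mL sterile water IV through a tail vein catheter. Anesthesia was ketamine:xylazine IM. Groups of four were killed at 5, 30, 60 and 120 min. Tissues were weighed and gamma-counted against dose standards, decay-corrected, and expressed as mean % injected dose per gram.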

Rattus norvegicus [5] = species: Rattus norvegicus; experiment: Radioactivity distribution in lung of tumor-bearing fischer rat after injection of anti-[18F]FMACBC after 5 min; type: ADME, organism-based; conditions: in vivo; outline: as §2
Rattus norvegicus [6] = species: Rattus norvegicus; experiment: Radioactivity distribution in brain of tumor-bearing fischer rat after injection of syn-[18F]-FMACBC after 120 min; type: ADME, organism-based; conditions: in vivo, 2 h; outline: as §1
Rattus norvegicus [7] = species: Rattus norvegicus; experiment: Radioactivity distribution in bone of tumor-bearing fischer rat after injection of syn-[18F]-FMACBC after 60 min; type: ADME, organism-based, Bone element; conditions: in vivo, 1 h; outline: as §1
Rattus norvegicus [8] = species: Rattus norvegicus; experiment: Radioactivity distribution in blood of normal fischer rat after injection of syn-[18F]-FMACBC after 5 min.; type: ADME, organism-based; conditions: in vivo; outline: as §4
Rattus norvegicus [9] = species: Rattus norvegicus; experiment: Radioactivity distribution in brain of tumor-bearing fischer rat after injection of anti-[18F]FMACBC after 120 min; type: ADME, organism-based; conditions: in vivo, 2 h; outline: as §1
Rattus norvegicus [10] = species: Rattus norvegicus; experiment: Radioactivity distribution in tumor of tumor-bearing fischer rat after injection of syn-[18F]-FMACBC after 60 min; type: ADME, organism-based; conditions: in vivo, 1 h; outline: as §2
Rattus norvegicus [11] = species: Rattus norvegicus; experiment: Radioactivity distribution in liver of normal fischer rat after injection of syn-[18F]-FMACBC after 30 min.; type: ADME, organism-based; conditions: in vivo, 0.5 h; outline: as §4
Rattus norvegicus [12] = species: Rattus norvegicus; experiment: Radioactivity distribution in pancreas of normal fischer rat after injection of anti-[18F]FMACBC after 30 min.; type: ADME, organism-based; conditions: in vivo, 0.5 h; outline: as §3
Rattus norvegicus [13] = species: Rattus norvegicus; experiment: Radioactivity distribution in brain of normal fischer rat after injection of anti-[18F]FMACBC after 60 min.; type: ADME, organism-based; conditions: in vivo, 1 h; outline: as §4
Rattus norvegicus [14] = species: Rattus norvegicus; experiment: Radioactivity distribution in liver of normal fischer rat after injection of anti-[18F]FMACBC after 120 min.; type: ADME, organism-based; conditions: in vivo, 2 h; outline: as §4
Rattus norvegicus [15] = species: Rattus norvegicus; experiment: Radioactivity distribution in testis of normal fischer rat after injection of syn-[18F]-FMACBC after 5 min.; type: ADME, organism-based; conditions: in vivo; outline: as §3
Rattus norvegicus [16] = species: Rattus norvegicus; experiment: Radioactivity distribution in blood of normal fischer rat after injection of syn-[18F]-FMACBC after 30 min.; type: ADME, organism-based; conditions: in vivo, 0.5 h; outline: as §4
Rattus norvegicus [17] = species: Rattus norvegicus; experiment: Radioactivity distribution in tumor of tumor-bearing fischer rat after injection of anti-[18F]FMACBC after 5 min; type: ADME, organism-based; conditions: in vivo; outline: as §2
Rattus norvegicus [18] = species: Rattus norvegicus; experiment: Radioactivity distribution in testis of tumor-bearing fischer rat after injection of anti-[18F]FMACBC after 60 min; type: ADME, organism-based; conditions: in vivo, 1 h; outline: as §2
Rattus norvegicus [19] = species: Rattus norvegicus; experiment: Radioactivity distribution in liver of tumor-bearing fischer rat after injection of syn-[18F]-FMACBC after 120 min; type: ADME, organism-based; conditions: in vivo, 2 h; outline: as §2
Rattus norvegicus [20] = species: Rattus norvegicus; experiment: Radioactivity distribution in muscle of tumor-bearing fischer rat after injection of syn-[18F]-FMACBC after 60 min; type: ADME, organism-based, Muscle tissue; conditions: in vivo, 1 h; outline: as §2
Rattus norvegicus [21] = species: Rattus norvegicus; experiment: Radioactivity distribution in lungs of normal fischer rat after injection of syn-[18F]-FMACBC after 30 min.; type: ADME, organism-based, Lung; conditions: in vivo, 0.5 h; outline: as §3
Rattus norvegicus [22] = species: Rattus norvegicus; experiment: Radioactivity distribution in lung of tumor-bearing fischer rat after injection of anti-[18F]FMACBC after 60 min; type: ADME, organism-based; conditions: in vivo, 1 h; outline: as §2
Rattus norvegicus [23] = species: Rattus norvegicus; experiment: Radioactivity distribution in pancreas of normal fischer rat after injection of syn-[18F]-FMACBC after 120 min.; type: ADME, organism-based; conditions: in vivo, 2 h; outline: as §3
Rattus norvegicus [24] = species: Rattus norvegicus; experiment: Radioactivity distribution in muscle of normal fischer rat after injection of syn-[18F]-FMACBC after 120 min.; type: ADME, organism-based, Muscle tissue; conditions: in vivo, 2 h; outline: as §3
Rattus norvegicus [25] = species: Rattus norvegicus; experiment: Radioactivity distribution in bone of normal fischer rat after injection of anti-[18F]FMACBC after 30 min.; type: ADME, organism-based, Bone element; conditions: in vivo, 0.5 h; outline: as §4
Rattus norvegicus [26] = species: Rattus norvegicus; experiment: Radioactivity distribution in kidney of tumor-bearing fischer rat after injection of syn-[18F]-FMACBC after 5 min; type: ADME, organism-based; conditions: in vivo; outline: as §1
Rattus norvegicus [27] = species: Rattus norvegicus; experiment: Radioactivity distribution in bone of tumor-bearing fischer rat after injection of syn-[18F]-FMACBC after 120 min; type: ADME, organism-based, Bone element; conditions: in vivo, 2 h; outline: as §1
Rattus norvegicus [28] = species: Rattus norvegicus; experiment: Radioactivity distribution in pancreas of tumor-bearing fischer rat after injection of syn-[18F]-FMACBC after 5 min; type: ADME, organism-based; conditions: in vivo; outline: as §2
Rattus norvegicus [29] = species: Rattus norvegicus; experiment: Radioactivity distribution in testis of normal fischer rat after injection of anti-[18F]FMACBC after 30 min.; type: ADME, organism-based; conditions: in vivo, 0.5 h; outline: as §3
Rattus norvegicus [30] = species: Rattus norvegicus; experiment: Radioactivity distribution in pancreas of normal fischer rat after injection of anti-[18F]FMACBC after 60 min.; type: ADME, organism-based; conditions: in vivo, 1 h; outline: as §3
Rattus norvegicus [31] = species: Rattus norvegicus; experiment: Radioactivity distribution in testis of normal fischer rat after injection of syn-[18F]-FMACBC after 120 min.; type: ADME, organism-based; conditions: in vivo, 2 h; outline: as §3
Rattus norvegicus [32] = species: Rattus norvegicus; experiment: Radioactivity distribution in heart of normal fischer rat after injection of anti-[18F]FMACBC after 30 min.; type: ADME, organism-based; conditions: in vivo, 0.5 h; outline: as §4
Rattus norvegicus [33] = species: Rattus norvegicus; experiment: Radioactivity distribution in heart of tumor-bearing fischer rat after injection of anti-[18F]FMACBC after 120 min; type: ADME, organism-based; conditions: in vivo, 2 h; outline: as §1
Rattus norvegicus [34] = species: Rattus norvegicus; experiment: Radioactivity distribution in testis of tumor-bearing fischer rat after injection of syn-[18F]-FMACBC after 5 min; type: ADME, organism-based; conditions: in vivo; outline: as §2
Rattus norvegicus [35] = species: Rattus norvegicus; experiment: Radioactivity distribution in brain of tumor-bearing fischer rat after injection of syn-[18F]-FMACBC after 60 min; type: ADME, organism-based; conditions: in vivo, 1 h; outline: as §1
Rattus norvegicus [36] = species: Rattus norvegicus; experiment: Radioactivity distribution in tumor of tumor-bearing fischer rat after injection of anti-[18F]FMACBC after 60 min; type: ADME, organism-based; conditions: in vivo, 1 h; outline: as §2
Rattus norvegicus [37] = species: Rattus norvegicus; experiment: Radioactivity distribution in blood of normal fischer rat after injection of anti-[18F]FMACBC after 120 min.; type: ADME, organism-based; conditions: in vivo, 2 h; outline: as §4
Rattus norvegicus [38] = species: Rattus norvegicus; experiment: Radioactivity distribution in muscle of tumor-bearing fischer rat after injection of anti-[18F]FMACBC after 5 min; type: ADME, organism-based, Muscle tissue; conditions: in vivo; outline: as §2
Rattus norvegicus [39] = species: Rattus norvegicus; experiment: Radioactivity distribution in testis of normal fischer rat after injection of syn-[18F]-FMACBC after 60 min.; type: ADME, organism-based; conditions: in vivo, 1 h; outline: as §3
Rattus norvegicus [40] = species: Rattus norvegicus; experiment: Radioactivity distribution in pancreas of tumor-bearing fischer rat after injection of anti-[18F]FMACBC after 5 min; type: ADME, organism-based; conditions: in vivo; outline: as §2
Rattus norvegicus [41] = species: Rattus norvegicus; experiment: Radioactivity distribution in brain of normal fischer rat after injection of syn-[18F]-FMACBC after 120 min.; type: ADME, organism-based; conditions: in vivo, 2 h; outline: as §4

Work on N[C@]1(C(=O)O)C[C@@H](CF)C1 yielded an ID/g (Rattus norvegicus [1]) of 0.33%, an ID/g (Rattus norvegicus [2]) of 0.33% and an ID/g (Rattus norvegicus [3]) of 4.09%. The ID/g (Rattus norvegicus [4]) was 0.63%, the ID/g (Rattus norvegicus [5]) was 0.55% and the ID/g (Rattus norvegicus [6]) was 0.27%. For the same compound, the ID/g (Rattus norvegicus [7]) was 0.12%, the ID/g (Rattus norvegicus [8]) was 0.53% and the ID/g (Rattus norvegicus [9]) was 0.28%. The ID/g (Rattus norvegicus [10]) was 1.59%, the ID/g (Rattus norvegicus [11]) was 0.37% and the ID/g (Rattus norvegicus [12]) was 4.13%. It also gave an ID/g (Rattus norvegicus [13]) of 0.25%, an ID/g (Rattus norvegicus [14]) of 0.48% and an ID/g (Rattus norvegicus [15]) of 0.32%. The ID/g (Rattus norvegicus [16]) was 0.33%, the ID/g (Rattus norvegicus [17]) was 1.28% and the ID/g (Rattus norvegicus [18]) was 0.26%. The ID/g (Rattus norvegicus [19]) was 0.25%, the ID/g (Rattus norvegicus [20]) was 0.54% and the ID/g (Rattus norvegicus [21]) was 0.46%. For the same compound, the ID/g (Rattus norvegicus [22]) was 0.38%, the ID/g (Rattus norvegicus [23]) was 3.88% and the ID/g (Rattus norvegicus [24]) was 0.6%. The ID/g (Rattus norvegicus [25]) was 0.31%, the ID/g (Rattus norvegicus [26]) was 0.59% and the ID/g (Rattus norvegicus [27]) was 0.13%. It also gave an ID/g (Rattus norvegicus [28]) of 3.19%, an ID/g (Rattus norvegicus [29]) of 0.25% and an ID/g (Rattus norvegicus [30]) of 3.83%. It also gave an ID/g (Rattus norvegicus [31]) of 0.22%, an ID/g (Rattus norvegicus [32]) of 0.68% and an ID/g (Rattus norvegicus [33]) of 0.52%. For the same compound, the ID/g (Rattus norvegicus [34]) was 0.19%, the ID/g (Rattus norvegicus [35]) was 0.23% and the ID/g (Rattus norvegicus [36]) was 2.5%. For the same compound, the ID/g (Rattus norvegicus [37]) was 0.31%, the ID/g (Rattus norvegicus [38]) was 0.57% and the ID/g (Rattus norvegicus [39]) was 0.23%. The ID/g (Rattus norvegicus [40]) was 3.26% and the ID/g (Rattus norvegicus [41]) was 0.21%.
